Measured values of several laboratories.
Each line is one published result; the experiments were not run side by side.
Target: Protein kinase C epsilon type (PRKCE, Homo sapiens, UniProt Q02156)

Structure (SMILES) | read-out | action | technique | tested at | endpoint | value
CC(C)c1ccc(NC(=O)c2cccs2)c(-c2nc3ccccc3[nH]c2=O)c1 | enzyme activity | inhibitor | – | 1 µM | activity vs control | 109%
Cc1ccc(-n2nc(C(C)(C)C)cc2NC(=O)Nc2ccc(OCCN3CCOCC3)c3ccccc23)cc1 | enzyme activity | inhibitor | – | 10 µM | inhibition | 16%
CS(=O)(=O)Nc1cccc(-c2csc(NC(=O)CSc3nc4nccnc4c(=O)n3CCc3ccccc3)n2)c1 | enzyme activity | inhibitor | – | 10 µM | inhibition | -9%
C=CC(=O)Nc1cc(Nc2nccc(Nc3cc(Cl)c(F)cc3C(C)(C)O)n2)c(OC)cc1N1CC[C@@H](N(C)C)C1 | enzyme activity | inhibitor | – | 1 µM | inhibition | 2%
Cc1nc(N2CC[C@@H](O)C2)ncc1-c1cc(C(F)(F)F)cc2[nH]ncc12 | cell-free assay | – | competition with immobilised ligand | 1 µM | remaining binding | 88%
Cc1ccc(NC(=O)c2ccc(C)c(C(F)(F)F)c2)cc1C#Cc1nn(C2CCC(O)CC2)c2ncnc(N)c12 (centres unmarked) | cell-free assay | – | – | 10 µM | remaining signal | 117%
Nc1ncnc2occ(-c3ccc(NC(=O)Nc4cc(C(F)(F)F)ccc4F)cc3)c12 | cell-free assay | – | – | 20 µM | remaining signal | 50%
Cc1ccc(C(=O)Nc2ccc(CN3CCN(C)CC3)c(C(F)(F)F)c2)cc1C#Cc1cnc2cccnn12 | enzyme activity | – | – | 23.5 nM | remaining activity | 77%
Cn1cncc1C1=CN(c2ncnc3[nH]cnc23)CCS1 | enzyme activity | inhibitor | radiometric | 2 µM | inhibition | 92.7%
CCCOc1ccc(OC)c(F)c1C(=O)c1ccc(C(=O)N[C@@H]2CNC[C@H]2NC(=O)c2ccc3[nH]ncc3c2)cc1 | enzyme activity | inhibitor | – | 10 µM | remaining activity | 67%
CN(C)C[C@H]1CCn2c(c(C3=C(c4cn(C)c5ccccc45)C(=O)NC3=O)c3ccccc32)C1 | cell-free assay | – | – | 0.5 µM | remaining signal | 2.73%
CC(C)(C)c1nc(-c2cccc(NS(=O)(=O)c3c(F)cccc3F)c2F)c(-c2ccnc(N)n2)s1 | enzyme activity | inhibitor | radiometric | 1 µM | remaining activity | 132%
CNC(=O)c1cc(Oc2ccc(NC(=O)Nc3ccc(Cl)c(C(F)(F)F)c3)cc2)ccn1 | cell-free assay | – | – | 0.5 µM | remaining signal | 96.4%
Cc1cnc(NC2CCOCC2)nc1-n1cnc(C(=O)NC(CN)c2cc(F)cc(Cl)c2)c1 (centres unmarked) | enzyme activity | inhibitor | radiometric | 1 µM | remaining activity | 91%
Cc1nc(Cc2cccc(C(F)(F)F)c2)sc1-c1ccc(C(N)=O)nc1 | cell-free assay | – | competition with immobilised ligand | 1 µM | remaining binding | 100%
O=C(Nc1nccs1)C(c1cc(F)ccc1O)N1Cc2ccccc2C1=O (centres unmarked) | enzyme activity | inhibitor | – | 1 µM | inhibition | 14%
Nc1cnc(N2CCc3cc(S(=O)(=O)Nc4c(F)cc(Cl)cc4F)cc(N4CCCC4=O)c32)nc1 | cell-free assay | – | competition with immobilised ligand | 1 µM | remaining binding | 100%
CCN(CC)CCNC(=O)c1c(C)[nH]c(/C=C2\C(=O)Nc3ccc(F)cc32)c1C | enzyme activity | inhibitor | – | 10 µM | inhibition | 21%
CN(C)CC#Cc1ccc(OCCCc2sc(N3CCc4cccc(C(=O)Nc5nc6ccccc6s5)c4C3)nc2C(=O)O)c(F)c1 | cell-free assay | – | competition with immobilised ligand | 1 µM | remaining binding | 100%
CC(C)(O)[C@H]1CC[C@H](Nc2ccc3ncc(-c4cccc(C(F)(F)F)c4)n3n2)CC1 | enzyme activity | inhibitor | – | 1 µM | remaining activity | 60.1%
O=C(Nc1cccnn1)N1CCC(=Cc2cccc(Oc3ccc(C(F)(F)F)cn3)c2)CC1 | cell-free assay | – | competition with immobilised ligand | 1 µM | remaining binding | 82%
COc1cc2ncnc(Nc3ccc(Oc4ccccc4)cc3C)c2cc1OC | enzyme activity | inhibitor | – | 1 µM | inhibition | 0%
CNCc1ccccc1-c1csc([C@H](C)Nc2nc(C)nc3cc(OC)c(OC)cc23)c1 | cell-free assay | – | competition with immobilised ligand | 1 µM | remaining binding | 78%
O=C(Nc1cnn(-c2csc(C(=O)NC3COC3)c2)c1)Nc1ccccc1Cl | enzyme activity | inhibitor | – | 5 µM | remaining activity | 102%
COc1ccc2c(c1)O[C@H](c1ccc(OC)c(OC)c1)C[C@@H]2NC(=O)C1(c2ccc3c(c2)OC(F)(F)O3)CC1 | cell-free assay | – | competition with immobilised ligand | 1 µM | remaining binding | 90%
O=C1NC(=O)c2cc(Nc3ccc(F)cc3)c(Nc3ccc(F)cc3)cc21 | cell-free assay | – | – | 0.5 µM | remaining signal | 97.8%
